The species named for one assay is Homo sapiens. Put plainly: Percent recovery of Human embryonic kidney tsa-201 cells. The class given is functional.
Assay [1] in a line: Maximum inhibition of L-type calcium channel expressed in HEK tsa-201 cells from Patch Clamp analysis. The class given is functional, HEK293. The method, boiled down:
(§1)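 Whole-cell patch clamp on GFP-positive tsa-201 cells transiently co-transfected (calcium phosphate) with α1C, β1b, α2-δ and GFP, then held at 28 °C for 2–4 days. Bath contained 5 mM BaCl2 as the charge carrier (pH 7.2), and pipettes held CsMS/EGTA. Currents were elicited from −80 mV to test potentials. Compound was diluted from a 10 mM DMSO stock and microperfused, and dose–response curves were fitted individually.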

Assay [2] is described as follows: Inhibition of L-type calcium channel subunits alpha1C, beta1b, and alpha2-delta subunits expressed in Human embryonic kidney tsa-201 cells. The class given is cell-based. The method, boiled down: as §1

In the assay listed under Homo sapiens, `CCOC(=O)C1=C(C)N=C(C)/C(=C(/O)OCC)C1c1c(-c2ccc(Cl)cc2)noc1C` (stereo not given) displayed a Recovery of 77%. The Max inhibition in assay [1] is 100.
The term IC50 denotes the point on the concentration scale where inhibition reaches its midpoint. For the molecule `CCOC(=O)C1=C(C)N=C(C)/C(=C(/O)OCC)C1c1c(C)noc1CCc1cccc2ccccc12` (stereo not given), in the assay listed under Homo sapiens, the Recovery stood at 43%. Moreover, in assay [2], the IC50 is 470 nM. The Max inhibition in assay [1] is on record as 76.
For `COC(=O)C1=C(C)N=C(C)/C(=C(/O)OC)C1c1c(-c2ccc(F)cc2)noc1C` (stereo not given), in that order: 66%, 2710 nM and 93.
`CCOC(=O)C1=C(C)N=C(C)/C(=C(/O)OCC)C1c1c(-c2ccccc2Cl)noc1C` (stereo not given) gave a Recovery in the assay listed under Homo sapiens of 65%. The IC50 in assay [2] came out at 9680 nM. Also, the Max inhibition in assay [1] was found to be 70.
For the molecule `COC(=O)C1=C(C)N=C(C)/C(=C(/O)OC)C1c1c(-c2ccc(Cl)cc2)noc1C` (stereo not given), the Recovery in the assay filed under Homo sapiens amounted to 64%. Further, the IC50 in assay [2] worked out at 1740 nM. Also, the Max inhibition in assay [1] stood at 85.
For `CCOC(=O)C1=C(C)N=C(C)/C(=C(/O)OCC)C1c1c(C)noc1CCc1ccccc1` (stereo not given), in that order: 46%, 1790 nM and 100.
For `CCOC(=O)C1=C(C)N=C(C)/C(=C(/O)OCC)C1c1c(C)noc1CCc1ccc2ccccc2c1` (stereo not given), in the assay listed under Homo sapiens, the Recovery amounted to 41%. Besides, in assay [2], the half-maximal inhibitory concentration (IC50) turned out to be 1180 nM. In assay [1], the Max inhibition was 100.
As to `CCOC(=O)C1=C(C)N=C(C)/C(=C(/O)OCC)C1c1c(-c2ccccc2OC)noc1C` (stereo not given), in the assay filed under Homo sapiens, the Recovery came to 69%. Besides, in assay [1], the Max inhibition is on record as 55.
Molecule `CCOC(=O)C1=C(C)N=C(C)/C(=C(/O)OCC)C1c1c(C)noc1CCc1cccc(OC)c1` (stereo not given) came in with a Recovery in the assay filed under Homo sapiens of 49%. For the same molecule, the half-maximal inhibitory concentration (IC50) in assay [2] was 1590 nM. Besides, the Max inhibition in assay [1] was 100.
For `CCOC(=O)C1=C(C)N=C(C)/C(=C(/O)OCC)C1c1c(C)noc1C` (stereo not given), in that order: 87%, 8100 nM and 100.
For `COC(=O)C1=C(C)N=C(C)/C(=C(/O)OC)C1c1c(-c2ccc(Br)cc2)noc1C` (stereo not given), in that order: 60%, 580 nM and 88.
For `CCOC(=O)C1=C(C)N=C(C)/C(=C(/O)OCC)C1c1c(-c2cc(Cl)ccc2OC)noc1C` (stereo not given), in that order: 82%, 6860 nM and 33.
As for `CCOC(=O)C1=C(C)N=C(C)/C(=C(/O)OCC)C1c1c(-c2cccc(Cl)c2)noc1C` (stereo not given), in the assay filed under Homo sapiens, the Recovery came to 65%. In assay [2], the 50% inhibitory concentration (IC50) is 1980 nM. Besides, the Max inhibition in assay [1] turned out to be 100.
With `CCOC(=O)C1=C(C)N=C(C)/C(=C(/O)OCC)C1c1c(C)noc1CCc1cccc(Br)c1` (stereo not given), the Recovery in the assay listed under Homo sapiens is 48%. For the same molecule, the IC50 in assay [2] was 130 nM. Further, the Max inhibition in assay [1] is given as 100.
